# Test results as given in ChEMBL document CHEMBL1139324, “Chemical modification and biological evaluation of new semisynthetic derivatives of 28,29-Didehydronystatin A1 (S44HP), a genetically engineered antifungal polyene macrolide antibiotic” (J Med Chem, 2009).
# Experiments:
# Candida albicans [1] = assay: Antifungal activity against Candida albicans ATCC 14053 after 48 hrs by broth microdilution method; assay type: functional; conditions: ATCC 14053, 48 h
# Procedure, shortened: (§1)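 Yeast susceptibility by broth microdilution per NCCLS M27-A in 96-well plates. MIC is the lowest concentration inhibiting growth. Where repeat runs fully coincided, a single value is reported.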
# Aspergillus niger = assay: Antifungal activity against Aspergillus niger ATCC 16404 after 48 hrs by broth microdilution method; assay type: functional; conditions: ATCC 16404, 48 h
# Procedure, shortened: (§2)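 Susceptibility of filamentous fungi (molds) by broth microdilution per NCCLS M38-A in 96-well microplates. The MIC is read as the lowest inhibitory concentration. It is given as one number when replicate data fully agreed.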
# [2] = Toxicity against human erythrocytes assessed as hemolytic activity at 5 ug/ml; assay type: cell-based, Erythrocyte; conditions: read-out: Activity
# Procedure, shortened: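 Lysis of erythrocytes in defibrinated human blood was measured under buffered conditions with compound at 5 µg/mL. Percent hemolysis is the mean of blood samples from two donors.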
# Fusarium oxysporum = assay: Antifungal activity against Fusarium oxysporum VKM F-140 after 48 hrs by broth microdilution method; assay type: functional; procedure, shortened: as §2
# Vanrija humicola = assay: Antifungal activity against Cryptococcus humicolus ATCC 9949 after 48 hrs by broth microdilution method; assay type: functional; conditions: ATCC 9949, 48 h; procedure, shortened: as §1
# Candida albicans [3] = assay: Antifungal activity against Candida albicans ATCC 10231after 48 hrs by broth microdilution method; assay type: functional; conditions: ATCC 10231, 48 h
smiles,measurement,setting,value
COC(=O)[C@H](CO)NC(=O)[C@H]1[C@@H]2C[C@@H](O[C@H]3O[C@@H](C)[C@H](O)[C@@H](N)[C@H]3O)/C=C/C=C/C=C/C=C/C=C/C=C/C=C/[C@H](C)[C@@H](O)[C@@H](C)[C@H](C)OC(=O)C[C@H](O)C[C@H](O)C[C@H](O)CC[C@@H](O)[C@H](O)C[C@](O)(C[C@@H]1O)O2,MIC,Candida albicans [1],2 µg/mL
same,MIC,Aspergillus niger,2 µg/mL
same,hemolysis at 5 ug/ml,[2],14%
same,MIC,Fusarium oxysporum,4 µg/mL
same,MIC,Vanrija humicola,2 µg/mL
CNC(=O)[C@H]1[C@@H]2C[C@@H](O[C@H]3O[C@@H](C)[C@H](O)[C@@H](N)[C@H]3O)/C=C/C=C/C=C/C=C/C=C/C=C/C=C/[C@H](C)[C@@H](O)[C@@H](C)[C@H](C)OC(=O)C[C@H](O)C[C@H](O)C[C@H](O)CC[C@@H](O)[C@H](O)C[C@](O)(C[C@@H]1O)O2,MIC,Candida albicans [1],2 µg/mL
same,MIC,Aspergillus niger,2 µg/mL
same,hemolysis at 5 ug/ml,[2],5%
same,MIC,Fusarium oxysporum,8 µg/mL
same,MIC,Vanrija humicola,1 µg/mL
C[C@@H]1[C@H](O)[C@@H](C)/C=C/C=C/C=C/C=C/C=C/C=C/C=C/[C@H](O[C@H]2O[C@@H](C)[C@H](O)[C@@H](N)[C@H]2O)C[C@@H]2O[C@](O)(C[C@@H](O)[C@H](O)CC[C@@H](O)C[C@@H](O)C[C@@H](O)CC(=O)O[C@H]1C)C[C@H](O)[C@H]2C(N)=O,MIC,Candida albicans [1],2 µg/mL
same,MIC,Aspergillus niger,4 µg/mL
same,hemolysis at 5 ug/ml,[2],8%
same,MIC,Fusarium oxysporum,4 µg/mL
same,MIC,Vanrija humicola,2 µg/mL
CCOC(=O)CNC(=O)[C@H]1[C@@H]2C[C@@H](O[C@H]3O[C@@H](C)[C@H](O)[C@@H](N)[C@H]3O)/C=C/C=C/C=C/C=C/C=C/C=C/C=C/[C@H](C)[C@@H](O)[C@@H](C)[C@H](C)OC(=O)C[C@H](O)C[C@H](O)C[C@H](O)CC[C@@H](O)[C@H](O)C[C@](O)(C[C@@H]1O)O2,MIC,Candida albicans [1],1 µg/mL
same,MIC50,Candida albicans [3],0.15 µg/mL
same,MIC90,Candida albicans [3],0.36 µg/mL
same,MIC,Aspergillus niger,2 µg/mL
same,hemolysis at 5 ug/ml,[2],38%
same,MIC,Fusarium oxysporum,4 µg/mL
same,MIC,Vanrija humicola,1 µg/mL
COC(=O)C(CO)NC(=O)[C@H]1[C@@H]2C[C@@H](O[C@H]3O[C@@H](C)[C@H](O)[C@@H](N)[C@H]3O)/C=C/C=C/C=C/C=C/C=C/C=C/C=C/[C@H](C)[C@@H](O)[C@@H](C)[C@H](C)OC(=O)C[C@H](O)C[C@H](O)C[C@H](O)CC[C@@H](O)[C@H](O)C[C@](O)(C[C@@H]1O)O2 (stereo partly specified),MIC,Candida albicans [1],2 µg/mL
same,MIC,Aspergillus niger,4 µg/mL
same,hemolysis at 5 ug/ml,[2],4%
same,MIC,Fusarium oxysporum,4 µg/mL
same,MIC,Vanrija humicola,2 µg/mL
C[C@@H]1[C@H](O)[C@@H](C)/C=C/C=C/C=C/C=C/C=C/C=C/C=C/[C@H](O[C@H]2O[C@@H](C)[C@H](O)[C@@H](N)[C@H]2O)C[C@@H]2O[C@](O)(C[C@@H](O)[C@H](O)CC[C@@H](O)C[C@@H](O)C[C@@H](O)CC(=O)O[C@H]1C)C[C@H](O)[C@H]2C(=O)NCCCO,MIC,Candida albicans [1],1 µg/mL
same,MIC50,Candida albicans [3],0.09 µg/mL
same,MIC90,Candida albicans [3],0.27 µg/mL
same,MIC,Aspergillus niger,2 µg/mL
same,hemolysis at 5 ug/ml,[2],4%
same,MIC,Fusarium oxysporum,2 µg/mL
same,MIC,Vanrija humicola,1 µg/mL
C[C@@H]1[C@H](O)[C@@H](C)/C=C/C=C/C=C/C=C/C=C/C=C/C=C/[C@H](O[C@H]2O[C@@H](C)[C@H](O)[C@@H](N)[C@H]2O)C[C@@H]2O[C@](O)(C[C@@H](O)[C@H](O)CC[C@@H](O)C[C@@H](O)C[C@@H](O)CC(=O)O[C@H]1C)C[C@H](O)[C@H]2C(=O)N[C@H]1[C@H](O)[C@@H](O)[C@H](CO)O[C@H]1O,MIC,Candida albicans [1],1 µg/mL
same,MIC,Aspergillus niger,2 µg/mL
same,hemolysis at 5 ug/ml,[2],3%
same,MIC,Fusarium oxysporum,8 µg/mL
same,MIC,Vanrija humicola,1 µg/mL
COC(=O)[C@@H](NC(=O)[C@H]1[C@@H]2C[C@@H](O[C@H]3O[C@@H](C)[C@H](O)[C@@H](N)[C@H]3O)/C=C/C=C/C=C/C=C/C=C/C=C/C=C/[C@H](C)[C@@H](O)[C@@H](C)[C@H](C)OC(=O)C[C@H](O)C[C@H](O)C[C@H](O)CC[C@@H](O)[C@H](O)C[C@](O)(C[C@@H]1O)O2)C(C)C,MIC,Candida albicans [1],2 µg/mL
same,MIC,Aspergillus niger,4 µg/mL
same,MIC,Fusarium oxysporum,8 µg/mL
same,MIC,Vanrija humicola,2 µg/mL
C[C@@H]1[C@H](O)[C@@H](C)/C=C/C=C/C=C/C=C/C=C/C=C/C=C/[C@H](O[C@H]2O[C@@H](C)[C@H](O)[C@@H](N)[C@H]2O)C[C@@H]2O[C@](O)(C[C@@H](O)[C@H](O)CC[C@@H](O)C[C@@H](O)C[C@@H](O)CC(=O)O[C@H]1C)C[C@H](O)[C@H]2C(=O)NCCO,MIC,Candida albicans [1],2 µg/mL
same,MIC,Aspergillus niger,4 µg/mL
same,hemolysis at 5 ug/ml,[2],3%
same,MIC,Fusarium oxysporum,4 µg/mL
same,MIC,Vanrija humicola,4 µg/mL
C[C@@H]1[C@H](O)[C@@H](C)/C=C/C=C/C=C/C=C/C=C/C=C/C=C/[C@H](O[C@H]2O[C@@H](C)[C@H](O)[C@@H](NC[C@]3(O)OC[C@@H](O)[C@@H](O)[C@@H]3O)[C@H]2O)C[C@@H]2O[C@](O)(C[C@@H](O)[C@H](O)CC[C@@H](O)C[C@@H](O)C[C@@H](O)CC(=O)O[C@H]1C)C[C@H](O)[C@H]2C(=O)O,MIC,Candida albicans [1],1 µg/mL
same,MIC,Aspergillus niger,2 µg/mL
same,hemolysis at 5 ug/ml,[2],5%
same,MIC,Fusarium oxysporum,8 µg/mL
same,MIC,Vanrija humicola,1 µg/mL
C[C@@H]1[C@H](O)[C@@H](C)/C=C/C=C/C=C/C=C/C=C/C=C/C=C/[C@H](O[C@H]2O[C@@H](C)[C@H](O)[C@@H](NC[C@]3(O)OC[C@@H](O)[C@H](O)[C@@H]3O)[C@H]2O)C[C@@H]2O[C@](O)(C[C@@H](O)[C@H](O)CC[C@@H](O)C[C@@H](O)C[C@@H](O)CC(=O)O[C@H]1C)C[C@H](O)[C@H]2C(=O)O,MIC,Candida albicans [1],1 µg/mL
same,MIC,Aspergillus niger,2 µg/mL
same,hemolysis at 5 ug/ml,[2],8%
same,MIC,Fusarium oxysporum,8 µg/mL
same,MIC,Vanrija humicola,1 µg/mL
C[C@@H]1[C@H](O)[C@@H](C)/C=C/C=C/C=C/C=C/C=C/C=C/C=C/[C@H](O[C@H]2O[C@@H](C)[C@H](O)[C@@H](N)[C@H]2O)C[C@@H]2O[C@](O)(C[C@@H](O)[C@H](O)CC[C@@H](O)C[C@@H](O)C[C@@H](O)CC(=O)O[C@H]1C)C[C@H](O)[C@H]2C(=O)NC(C)(CO)CO,MIC,Candida albicans [1],4 µg/mL
same,MIC,Aspergillus niger,4 µg/mL
same,MIC,Fusarium oxysporum,16 µg/mL
same,MIC,Vanrija humicola,4 µg/mL
C[C@@H]1[C@H](O)[C@@H](C)/C=C/C=C/C=C/C=C/C=C/C=C/C=C/[C@H](O[C@H]2O[C@@H](C)[C@H](O)[C@@H](N)[C@H]2O)C[C@@H]2O[C@](O)(C[C@@H](O)[C@H](O)CC[C@@H](O)C[C@@H](O)C[C@@H](O)CC(=O)O[C@H]1C)C[C@H](O)[C@H]2C(=O)NC1C2CC3CC(C2)CC1C3 (stereo partly specified),MIC,Candida albicans [1],4 µg/mL
same,MIC,Aspergillus niger,4 µg/mL
same,MIC,Fusarium oxysporum,8 µg/mL
same,MIC,Vanrija humicola,4 µg/mL
COC(=O)[C@H](C)NC(=O)[C@H]1[C@@H]2C[C@@H](O[C@H]3O[C@@H](C)[C@H](O)[C@@H](N)[C@H]3O)/C=C/C=C/C=C/C=C/C=C/C=C/C=C/[C@H](C)[C@@H](O)[C@@H](C)[C@H](C)OC(=O)C[C@H](O)C[C@H](O)C[C@H](O)CC[C@@H](O)[C@H](O)C[C@](O)(C[C@@H]1O)O2,MIC,Candida albicans [1],2 µg/mL
same,MIC,Aspergillus niger,4 µg/mL
same,MIC,Fusarium oxysporum,8 µg/mL
same,MIC,Vanrija humicola,2 µg/mL
C[C@@H]1[C@H](O)[C@@H](C)/C=C/C=C/C=C/C=C/C=C/C=C/C=C/[C@H](O[C@H]2O[C@@H](C)[C@H](O)[C@@H](NCCCN)[C@H]2O)C[C@@H]2O[C@](O)(C[C@@H](O)[C@H](O)CC[C@@H](O)C[C@@H](O)C[C@@H](O)CC(=O)O[C@H]1C)C[C@H](O)[C@H]2C(=O)O,MIC,Candida albicans [1],2 µg/mL
same,MIC,Aspergillus niger,4 µg/mL
same,hemolysis at 5 ug/ml,[2],45%
same,MIC,Fusarium oxysporum,4 µg/mL
same,MIC,Vanrija humicola,4 µg/mL
C[C@@H]1[C@H](O)[C@@H](C)/C=C/C=C/C=C/C=C/C=C/C=C/C=C/[C@H](O[C@H]2O[C@@H](C)[C@H](O)[C@@H](NCc3ccc(N(C)C)cc3)[C@H]2O)C[C@@H]2O[C@](O)(C[C@@H](O)[C@H](O)CC[C@@H](O)C[C@@H](O)C[C@@H](O)CC(=O)O[C@H]1C)C[C@H](O)[C@H]2C(=O)O,MIC,Candida albicans [1],2 µg/mL
same,MIC,Aspergillus niger,4 µg/mL
same,MIC,Fusarium oxysporum,> 16 µg/mL
same,MIC,Vanrija humicola,2 µg/mL
C[C@@H]1[C@H](O)[C@@H](C)/C=C/C=C/C=C/C=C/C=C/C=C/C=C/[C@H](O[C@H]2O[C@@H](C)[C@H](O)[C@@H](NCc3ccccc3S(=O)(=O)O)[C@H]2O)C[C@@H]2O[C@](O)(C[C@@H](O)[C@H](O)CC[C@@H](O)C[C@@H](O)C[C@@H](O)CC(=O)O[C@H]1C)C[C@H](O)[C@H]2C(=O)O,MIC,Candida albicans [1],4 µg/mL
same,MIC,Aspergillus niger,4 µg/mL
same,MIC,Fusarium oxysporum,> 16 µg/mL
same,MIC,Vanrija humicola,4 µg/mL
C[C@@H]1[C@H](O)[C@@H](C)/C=C/C=C/C=C/C=C/C=C/C=C/C=C/[C@H](O[C@H]2O[C@@H](C)[C@H](O)[C@@H](NC[C@]3(O)OC[C@@H](O)[C@@H](O[C@@H]4O[C@H](CO)[C@H](O)[C@H](O)[C@H]4O)[C@@H]3O)[C@H]2O)C[C@@H]2O[C@](O)(C[C@@H](O)[C@H](O)CC[C@@H](O)C[C@@H](O)C[C@@H](O)CC(=O)O[C@H]1C)C[C@H](O)[C@H]2C(=O)O,MIC,Candida albicans [1],2 µg/mL
same,MIC,Aspergillus niger,2 µg/mL
same,hemolysis at 5 ug/ml,[2],4%
same,MIC,Fusarium oxysporum,8 µg/mL
same,MIC,Vanrija humicola,2 µg/mL
C[C@@H]1[C@H](O)[C@@H](C)/C=C/C=C/C=C/C=C/C=C/C=C/C=C/[C@H](O[C@H]2O[C@@H](C)[C@H](O)[C@@H](N)[C@H]2O)C[C@@H]2O[C@](O)(C[C@@H](O)[C@H](O)CC[C@@H](O)C[C@@H](O)C[C@@H](O)CC(=O)O[C@H]1C)C[C@H](O)[C@H]2C(=O)N(C)CC(O)C(O)C(O)C(O)CO (stereo partly specified),MIC,Candida albicans [1],4 µg/mL
same,MIC,Aspergillus niger,4 µg/mL
same,MIC,Fusarium oxysporum,> 16 µg/mL
same,MIC,Vanrija humicola,4 µg/mL
C[C@@H]1[C@H](O)[C@@H](C)/C=C/C=C/C=C/C=C/C=C/C=C/C=C/[C@H](O[C@H]2O[C@@H](C)[C@H](O)[C@@H](NC(=O)C(N)CCCCN)[C@H]2O)C[C@@H]2O[C@](O)(C[C@@H](O)[C@H](O)CC[C@@H](O)C[C@@H](O)C[C@@H](O)CC(=O)O[C@H]1C)C[C@H](O)[C@H]2C(=O)O (stereo partly specified),MIC,Candida albicans [1],8 µg/mL
same,MIC,Aspergillus niger,16 µg/mL
same,MIC,Fusarium oxysporum,> 16 µg/mL
same,MIC,Vanrija humicola,8 µg/mL
